What was measured:
Format in all cases: ADME, organism-based
[1] = Terminal half life in healthy white human with CYP2C8*1/*3 genotype at 2 mg, po; conditions: in vivo, read-out: beta t1/2 (converted)
Procedure, shortened: (§1)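 Single oral 2 mg dose; plasma sampled pre-dose and from 0:15 to 24 h post-dose (15 samples). Repaglinide measured by LC-MS/MS with diclofenac internal standard; calibration 0.098–79.139 µg/L. Noncompartmental analysis; AUC by linear/log-linear trapezoidal rule extrapolated to infinity. Reported as mean with 95% CI for all subjects and for each CYP2C8*3 genotype group.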

Homo sapiens [2] = test: Mean change in blood glucose concentration in healthy white human plasma with CYP2C8*3/*3 genotype at 2 mg, po up to 6 hrs; conditions: in vivo
Procedure, shortened: (§2)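 Single 2 mg oral dose in healthy Caucasian volunteers genotyped for CYP2C8*3, with SLCO1B1 521T>C also typed. […] Mean change is the average difference between values up to 6 h post-dose and baseline. Fasting lasted to 6 h. Mean with 95% CI or SD by genotype group.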

Homo sapiens [3] = organism: Homo sapiens; test: Maximal change in blood glucose concentration in healthy human plasma with SLCO1B1 521TC genotype at 0.5 mg
Homo sapiens [4] = test: Mean change in blood glucose concentration in healthy white human plasma SLCO1B1 521TT/CYP2C8*1/*1 combined genotype at 2 mg, po; conditions: in vivo; procedure, shortened: as §2
Homo sapiens [5] = test: Mean change in insulin concentration in healthy white human plasma with CYP2C8*3/*3 genotype at 2 mg, po up to 6 hrs; conditions: in vivo
Procedure, shortened: (§3)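 Healthy Caucasians got a single 2 mg oral dose and were genotyped for CYP2C8*3 and SLCO1B1 521T>C. Plasma insulin was sampled from pre-dose to 6 h and measured by solid-phase enzyme-labelled chemiluminescent immunometric assay (calibration 2–300 mU/l). Mean change is the average of post-dose values minus baseline up to 6 h, summarised per genotype group.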

Homo sapiens [6] = test: Mean change in insulin concentration in healthy white human plasma with SLCO1B1 521TT/CYP2C8*1/*1 combined genotype at 2 mg, po; conditions: in vivo; procedure, shortened: as §3
[7] = AUC (0 to infinity) in healthy white human with SLCO1B1 521TT/CYP2C8*1/*1 combined genotype at 2 mg, po; set-up: dose 2 mg, route oral, time infinity; conditions: plasma
Procedure, shortened: (§4)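 Healthy Caucasians genotyped for CYP2C8*3 and SLCO1B1 521T>C were given a single oral 2 mg dose of repaglinide, and alcohol, caffeine and grapefruit were withheld. Plasma was sampled before dosing and at 15 times from 0.25 to 24 h. Drug was measured by LC-MS/MS against diclofenac internal standard, linear 0.098–79.139 µg/L. Noncompartmental analysis: Cmax taken as observed; AUC by linear/log-linear trapezoidal rule extrapolated to infinity.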

Homo sapiens [8] = test: Mean change in insulin concentration in healthy white human plasma with SLCO1B1 521CC/CYP2C8*1/*3 combined genotype at 2 mg, po; conditions: in vivo; procedure, shortened: as §3
[9] = AUC (0 to infinity) in healthy white human with SLCO1B1 521TT/CYP2C8*3/*3 combined genotype at 2 mg, po; set-up: dose 2 mg, time infinity, route oral; conditions: plasma; procedure, shortened: as §4
[10] = Cmax in healthy white human with SLCO1B1 521TT/CYP2C8*3/*3 combined genotype at 2 mg, po; set-up: dose 2 mg, route oral; conditions: in vivo; procedure, shortened: as §4
[11] = AUC (0 to infinity) in healthy white human with SLCO1B1 521CC/CYP2C8*1/*3 combined genotype at 2 mg, po; set-up: dose 2 mg, time infinity, route oral; conditions: plasma; procedure, shortened: as §4
[12] = Cmax in healthy white human with SLCO1B1 521CC/CYP2C8*1/*3 combined genotype at 2 mg, po; set-up: dose 2 mg, route oral; conditions: in vivo; procedure, shortened: as §4
[13] = Tmax in healthy white human with CYP2C8*3/*3 genotype at 2 mg, po; conditions: in vivo
Homo sapiens [14] = test: Mean change in insulin concentration in healthy white human plasma with SLCO1B1 521TC/CYP2C8*1/*1 combined genotype at 2 mg, po; conditions: in vivo; procedure, shortened: as §3
[15] = AUC (0 to infinity) in healthy white human with SLCO1B1 521TT/CYP2C8*1/*3 combined genotype at 2 mg, po; set-up: dose 2 mg, route oral, time infinity; conditions: plasma; procedure, shortened: as §4
Homo sapiens [16] = test: Mean change in insulin concentration in healthy white human plasma with SLCO1B1 521TC/CYP2C8*1/*3 combined genotype at 2 mg, po; conditions: in vivo; procedure, shortened: as §3
Homo sapiens [17] = test: Mean change in blood glucose concentration in healthy white human plasma SLCO1B1 521TC/CYP2C8*1/*3 combined genotype at 2 mg, po; conditions: in vivo
Procedure, shortened: (§5)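 Venous blood glucose was read at each blood sampling time after a single oral 2 mg dose, with fasting up to 6 h. […] Maximal change is the largest change from baseline. Mean change is the average difference between values up to 6 h post-dose and baseline.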

Homo sapiens [18] = test: Maximal change in blood glucose concentration in healthy white human plasma with CYP2C8*1/*1 genotype at 2 mg, po up to 6 hrs; conditions: in vivo; procedure, shortened: as §5
[19] = Cmax in healthy white human with SLCO1B1 521TC/CYP2C8*3/*3 combined genotype at 2 mg, po; set-up: dose 2 mg, route oral; conditions: in vivo; procedure, shortened: as §4
Homo sapiens [20] = test: Maximal change in insulin concentration in healthy white human plasma with CYP2C8*1/*3 genotype at 2 mg, po up to 6 hrs; conditions: in vivo
Procedure, shortened: (§6)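 Plasma insulin was sampled up to 6 h after a single oral 2 mg dose, with subjects fasting. It was measured by solid-phase enzyme-labelled chemiluminescent immunometric assay, calibration range 2–300 mU/l. Maximal change is the largest change from the baseline concentration within 6 h.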

Homo sapiens [21] = test: Mean change in insulin concentration in healthy white human plasma with CYP2C8*1/*1 genotype at 2 mg, po up to 6 hrs; conditions: in vivo; procedure, shortened: as §3
[22] = Cmax in healthy white human at 2 mg, po; set-up: dose 2 mg, route oral; conditions: in vivo; procedure, shortened: as §4
[23] = AUC (0 to infinity) in healthy white human with SLCO1B1 521TC/CYP2C8*1/*1 combined genotype at 2 mg, po; set-up: dose 2 mg, route oral, time infinity; conditions: plasma; procedure, shortened: as §4
Homo sapiens [24] = test: Maximal change in insulin concentration in healthy white human plasma with CYP2C8*1/*1 genotype at 2 mg, po up to 6 hrs; conditions: in vivo; procedure, shortened: as §6
[25] = Terminal half life in healthy white human with CYP2C8*1/*1 genotype at 2 mg, po; conditions: in vivo, read-out: beta t1/2 (converted); procedure, shortened: as §1
Homo sapiens [26] = test: Maximal change in insulin concentration in healthy white human plasma with CYP2C8*3/*3 genotype at 2 mg, po up to 6 hrs; conditions: in vivo; procedure, shortened: as §6
[27] = Cmax in healthy white human with SLCO1B1 521TC/CYP2C8*1/*1 combined genotype at 2 mg, po; set-up: dose 2 mg, route oral; conditions: in vivo; procedure, shortened: as §4
Homo sapiens [28] = test: Mean change in blood glucose concentration in healthy white human plasma SLCO1B1 521TC/CYP2C8*1/*1 combined genotype at 2 mg, po; conditions: in vivo; procedure, shortened: as §5
[29] = Tmax in healthy white human with CYP2C8*1/*1 genotype at 2 mg, po; conditions: in vivo
[30] = Terminal half life in healthy white human at 2 mg, po; conditions: in vivo, read-out: beta t1/2 (converted); procedure, shortened: as §1
Homo sapiens [31] = test: Mean change in blood glucose concentration in healthy white human plasma SLCO1B1 521CC/CYP2C8*3/*3 combined genotype at 2 mg, po; conditions: in vivo; procedure, shortened: as §5
[32] = AUC (0 to infinity) in healthy white human with CYP2C8*1/*1 genotype at 2 mg, po; set-up: dose 2 mg, time infinity, route oral; conditions: plasma; procedure, shortened: as §4
[33] = AUC (0 to infinity) in healthy white human with CYP2C8*1/*3 genotype at 2 mg, po; set-up: dose 2 mg, time infinity, route oral; conditions: plasma; procedure, shortened: as §4
Homo sapiens [34] = organism: Homo sapiens; test: Maximal change in blood glucose concentration in healthy human plasma with SLCO1B1 521TT genotype at 0.5 mg
Homo sapiens [35] = test: Mean change in blood glucose concentration in healthy white human plasma at 2 mg, po up to 6 hrs; conditions: in vivo; procedure, shortened: as §2

With `CCOc1cc(CC(=O)N[C@@H](CC(C)C)c2ccccc2N2CCCCC2)ccc1C(=O)O` [REPAGLINIDE] the half-life [1] was 1.3 h, the Activity (Homo sapiens [2]) was -0.5 mM and the Activity (Homo sapiens [3]) was 1.9 mM. The Activity (Homo sapiens [4]) was -0.4 mM, the Activity (Homo sapiens [5]) was 2.6 mU/L and the Activity (Homo sapiens [6]) was 7.1 mU/l. It also gave an AUC(0-inf) [7] of 92.3 ng·h/mL, an Activity (Homo sapiens [8]) of 0.6 mU/l and an AUC(0-inf) [9] of 116 ng·h/mL. The Cmax [10] was 36.6 ng/mL, the AUC(0-inf) [11] was 18.2 ng·h/mL and the Cmax [12] was 17.7 ng/mL. For the same compound, the Tmax [13] was 0.9 h, the Activity (Homo sapiens [14]) was 5.7 mU/l and the AUC(0-inf) [15] was 117 ng·h/mL. It also gave an Activity (Homo sapiens [16]) of 5.6 mU/l, an Activity (Homo sapiens [17]) of -1 mM and an Activity (Homo sapiens [18]) of -1.62 mM. The Cmax [19] was 15.3 ng/mL, the Activity (Homo sapiens [20]) was 17.3 mU/L and the Activity (Homo sapiens [21]) was 6.7 mU/L. For the same compound, the Cmax [22] was 52.8 ng/mL, the AUC(0-inf) [23] was 146 ng·h/mL and the Activity (Homo sapiens [24]) was 23.9 mU/L. For the same compound, the half-life [25] was 1.2 h, the Activity (Homo sapiens [26]) was 8.3 mU/L and the Cmax [27] was 83.7 ng/mL. It also gave an Activity (Homo sapiens [28]) of -0.5 mM, a Tmax [29] of 0.8 h and a half-life [30] of 1.3 h. For the same compound, the Activity (Homo sapiens [31]) was -0.8 mM, the AUC(0-inf) [32] was 106 ng·h/mL and the AUC(0-inf) [33] was 97.2 ng·h/mL. The Activity (Homo sapiens [34]) was 1.9 mM and the Activity (Homo sapiens [35]) was -0.53 mM.

Reference: ChEMBL document CHEMBL3526119, “Effect of the CYP2C8 genotype on the pharmacokinetics and pharmacodynamics of repaglinide” (Drug Metab Dispos, 2011)
